Assay results from ChEMBL document CHEMBL1150133, “New saponins from the starfish Certonardoa semiregularis” (J Nat Prod, 2002).
Values after ≈ are worked out from the molar mass of the structure shown.

Legend:
Coxsackievirus B3 = experiment: Antiviral activity against Coxsackievirus B3 Nancy infected in human HeLa assessed as inhibition of virus-induced cytopathic effect after 2 days by MTT assay; assay type: functional, organism-based; details: Enterovirus B, 48 h
Method in brief: (§1)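 In HeLa cells, virus-induced CPE inhibition was run with infected or mock-infected wells, 30 min virus adsorption, and compound in DMEM/2% FBS in duplicate per concentration. After 2 days at 37 °C, MTT read-out gave EC50 from infected wells and CC50 from mock-infected wells.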

[1] = Cytotoxicity against african green monkey Vero cells after 3 days by MTT assay; assay type: cell-based; details: chlorocebus sabaeus
Method in brief: (§2)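 Confluent Vero cells were infected at 100 CCID50 per well, or mock-infected, with 1 h adsorption at 37 °C. Compound in DMEM/2% FBS was added in duplicate per concentration, followed by 3 days at 37 °C. Viability was read by MTT, and EC50 for CPE inhibition and CC50 for cytocidal effect were calculated.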

Human alphaherpesvirus 2 = experiment: Antiviral activity against HSV2 MS infected in african green monkey Vero cells assessed as inhibition of virus-induced cytopathic effect after 3 days by MTT assay; assay type: functional, organism-based; details: Human alphaherpesvirus 2, MS, 72 h; method in brief: as §2
[2] = system: Human immunodeficiency virus 1; experiment: Antiviral activity against HIV1 3B infected in human MT4 cells assessed as inhibition of virus-induced cytopathic effect after 5 days by MTT assay; assay type: functional, organism-based; details: Human immunodeficiency virus 1, 3B, MT4, 120 h
Method in brief: (§3)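 MT-4 cells (RPMI 1640/10% FBS), HIV-infected or mock-infected, were plated with 2× concentrated test samples and kept 5 days at 37 °C. Cells were inspected microscopically, then MTT was added for 1 h, dissolved in acidified 2-propanol, and read at 540 nm (690 nm reference). EC50 (50% protection) came from infected wells and CC50 (50% viability loss) from mock-infected wells.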

[3] = system: Encephalomyocarditis virus; experiment: Antiviral activity against Encephalomyocarditis virus EMC infected in human HeLa assessed as inhibition of virus-induced cytopathic effect after 2 days by MTT assay; assay type: functional, organism-based; details: Cardiovirus A, 48 h; method in brief: as §1
[4] = Cytotoxicity against human MT4 cells after 5 days by MTT assay; assay type: cell-based; method in brief: as §3
Human alphaherpesvirus 1 = experiment: Antiviral activity against HSV1 F infected in african green monkey Vero cells assessed as inhibition of virus-induced cytopathic effect after 3 days by MTT assay; assay type: functional, organism-based; details: Human alphaherpesvirus 1, F, 72 h; method in brief: as §2
[5] = system: Vesicular stomatitis Indiana virus; experiment: Antiviral activity against Vesicular stomatitis Indiana virus infected in human HeLa assessed as inhibition of virus-induced cytopathic effect after 2 days by MTT assay; assay type: functional, organism-based; details: 48 h
Method in brief: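 CPE-inhibition assay with VSV strain Indiana (stock grown in HeLa cells) on confluent HeLa cells (DMEM/5% FBS, gentamycin) in 96-well plates. Infection at 100 CCID50 per well with 30 min adsorption at 37 °C, then the compound in DMEM/2% FBS, duplicate wells per concentration, 2 days at 37 °C. Viability read by MTT; EC50 is the concentration giving 50% protection. Mock-infected wells gave CC50.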

[6] = Cytotoxicity against human HeLa cells after 2 days by MTT assay; assay type: cell-based; method in brief: as §1
[7] = system: Human immunodeficiency virus 2; experiment: Antiviral activity against HIV2 ROD infected in human MT4 cells assessed as inhibition of virus-induced cytopathic effect after 5 days by MTT assay; assay type: functional, organism-based; details: Human immunodeficiency virus 2, ROD, MT4, 120 h; method in brief: as §3

| Compound | EC50 (Coxsackievirus B3) | CC50 at 72 h [1] | EC50 (Human alphaherpesvirus 2) | EC50 [2] | EC50 [3] | CC50 at 120 h [4] | EC50 (Human alphaherpesvirus 1) | EC50 [5] | CC50 at 48 h [6] | EC50 [7] |
| --- | --- | --- | --- | --- | --- | --- | --- | --- | --- | --- |
| C=C(CC[C@@H](C)[C@H]1C[C@@H](O)[C@@H]2[C@]1(C)CC[C@@H]1[C@@]3(C)CC[C@H](O)[C@H](O)[C@@H]3[C@@H](O)C[C@]12O)C(C)CO[C@@H]1OC[C@@H](O)[C@H](O)[C@H]1O[C@@H]1OC[C@@H](O)[C@H](O)[C@H]1OC (some centres undefined) [ACODONTASTEROSIDE G] | > 51.5 µg/mL | > 100 µg/mL | 94.5 µg/mL (≈ 125 µM) | > 42.5 µg/mL | > 51.5 µg/mL | 42.5 µg/mL (≈ 56 µM) | 86.1 µg/mL (≈ 113 µM) | > 51.5 µg/mL | 51.5 µg/mL (≈ 67.9 µM) | > 42.5 µg/mL |
| Nc1nc2c(ncn2COCCO)c(=O)[nH]1 [ACYCLOVIR] | – | > 10 µg/mL | 2.4 µg/mL (≈ 10.7 µM) | – | – | – | 0.8 µg/mL (≈ 3.55 µM) | – | – | – |
| C=C(CC[C@@H](C)[C@H]1C[C@@H](O)[C@@H]2[C@]1(C)CC[C@@H]1[C@@]3(C)CC[C@H](O)[C@H](O)[C@@H]3[C@@H](O)C[C@]12O)C(C)CO[C@@H]1OC[C@@H](O)[C@H](OS(=O)(=O)[O-])[C@H]1O[C@@H]1OC[C@@H](O)[C@H](O)[C@H]1OC.[Na+] (some centres undefined) [CERTONARDOSIDE A] | > 100 µg/mL | > 100 µg/mL | > 100 µg/mL | > 6.8 µg/mL | > 100 µg/mL | 6.8 µg/mL | > 100 µg/mL | > 100 µg/mL | > 100 µg/mL | > 6.8 µg/mL |
| C=C(CC[C@@H](C)[C@H]1C[C@@H](O)[C@@H]2[C@]1(C)CC[C@@H]1[C@@]3(C)CC[C@H](O)C[C@@H]3[C@@H](O)C[C@]12O)C(C)CO[C@@H]1OC[C@@H](O)[C@H](OS(=O)(=O)[O-])[C@H]1O[C@@H]1OC[C@@H](O)[C@H](O)[C@H]1OC.[Na+] (some centres undefined) [CERTONARDOSIDE C] | > 100 µg/mL | 97.5 µg/mL | > 97.5 µg/mL | > 1.4 µg/mL | > 100 µg/mL | 1.4 µg/mL | > 97.5 µg/mL | > 100 µg/mL | > 100 µg/mL | > 1.4 µg/mL |
| CO[C@H]1[C@H](O[C@H]2[C@H](OC[C@@H](C)[C@H](C)/C=C/[C@@H](C)[C@H]3C[C@@H](O)[C@@H]4[C@]3(C)CC[C@@H]3[C@@]5(C)CC[C@H](O)[C@H](O)[C@@H]5[C@@H](O)C[C@]34O)OC[C@@H](O)[C@@H]2OS(=O)(=O)[O-])OC[C@@H](O)[C@@H]1O.[Na+] [CERTONARDOSIDE D] | > 100 µg/mL | 79.9 µg/mL | > 79.9 µg/mL | > 100 µg/mL | > 100 µg/mL | > 100 µg/mL | > 79.9 µg/mL | > 100 µg/mL | > 100 µg/mL | > 100 µg/mL |
| CO[C@H]1[C@H](O[C@H]2[C@H](O[C@@H](CC[C@@H](C)[C@H]3C[C@@H](O)[C@@H]4[C@]3(C)CC[C@@H]3[C@@]5(C)CC[C@H](O)[C@H](O)[C@@H]5[C@@H](O)C[C@]34O)C(C)C)O[C@H](CO)[C@@H]2O)OC[C@@H](OC)[C@@H]1O [CERTONARDOSIDE F] | > 64.8 µg/mL | > 100 µg/mL | > 100 µg/mL | > 39.7 µg/mL | > 64.8 µg/mL | 39.7 µg/mL (≈ 52.2 µM) | > 100 µg/mL | > 64.8 µg/mL | 64.8 µg/mL (≈ 85.2 µM) | > 39.7 µg/mL |
| CO[C@H]1[C@H](O[C@H]2[C@H](O[C@@H](CC[C@@H](C)[C@H]3C[C@@H](O)[C@@H]4[C@]3(C)CC[C@@H]3[C@@]5(C)CC[C@H](O)[C@H](O)[C@@H]5[C@@H](OS(=O)(=O)[O-])C[C@]34O)C(C)C)O[C@H](CO)[C@@H]2O)OC[C@@H](OC)[C@@H]1O.[Na+] [CERTONARDOSIDE G] | > 100 µg/mL | > 100 µg/mL | > 100 µg/mL | > 100 µg/mL | > 100 µg/mL | > 100 µg/mL | > 100 µg/mL | > 100 µg/mL | > 100 µg/mL | > 100 µg/mL |
| CO[C@H]1[C@H](O[C@H]2[C@H](O[C@@H](CC[C@@H](C)[C@H]3C[C@@H](O)[C@H]4[C@@H]5C[C@H](O)[C@H]6[C@@H](O)[C@@H](O)CC[C@]6(C)[C@H]5CC[C@@]43C)C(C)C)O[C@H](CO)[C@@H]2O)OC[C@@H](OC)[C@@H]1O [CERTONARDOSIDE I] | > 59.9 µg/mL | > 100 µg/mL | > 100 µg/mL | > 42.5 µg/mL | > 59.9 µg/mL | 42.5 µg/mL (≈ 57.1 µM) | > 100 µg/mL | > 59.9 µg/mL | 59.9 µg/mL (≈ 80.4 µM) | > 42.5 µg/mL |
| CO[C@@H]1CO[C@@H](OCC[C@@H](CC[C@@H](C)[C@H]2[C@@H](O)[C@@H](O)[C@@H]3[C@]2(C)CC[C@@H]2[C@@]4(C)CC[C@H](O)[C@H](O)[C@@H]4[C@@H](OS(=O)(=O)[O-])C[C@]23O)C(C)C)[C@H](O)[C@H]1O.[Na+] [CERTONARDOSIDE J] | > 58.8 µg/mL | > 100 µg/mL | 82.3 µg/mL | > 67.4 µg/mL | > 58.8 µg/mL | 67.4 µg/mL | 81.1 µg/mL | > 58.8 µg/mL | 58.8 µg/mL | > 67.4 µg/mL |
| CO[C@@H]1CO[C@@H](OCC[C@@H](CC[C@@H](C)[C@H]2[C@@H](O)[C@@H](O)[C@H]3[C@@H]4C[C@H](OS(=O)(=O)[O-])[C@H]5[C@@H](O)[C@@H](O)CC[C@]5(C)[C@H]4CC[C@]23C)C(C)C)[C@H](O)[C@H]1O.[Na+] [CERTONARDOSIDE K] | > 57.9 µg/mL | > 100 µg/mL | 82.1 µg/mL | > 100 µg/mL | > 57.9 µg/mL | > 100 µg/mL | 97.8 µg/mL | > 57.9 µg/mL | 57.9 µg/mL | > 100 µg/mL |
| Nc1ccn([C@@H]2O[C@H](CO)[C@@H](O)[C@@H]2O)c(=O)n1 [CYTARABINE] | – | 4.8 µg/mL (≈ 19.7 µM) | 3 µg/mL (≈ 12.3 µM) | – | – | – | 1.6 µg/mL (≈ 6.58 µM) | – | – | – |
| O=c1[nH]cnc2c1ncn2[C@H]1CC[C@@H](CO)O1 [DIDANOSINE] | – | – | – | 2.1 µg/mL (≈ 8.89 µM) | – | > 100 µg/mL | – | – | – | 11 µg/mL (≈ 46.6 µM) |
| NC(=O)c1ncn([C@@H]2O[C@H](CO)[C@@H](O)[C@H]2O)n1 [RIBAVIRIN] | 236 µg/mL (≈ 968 µM) | – | – | – | 27.2 µg/mL (≈ 111 µM) | – | – | 13.7 µg/mL (≈ 56.1 µM) | 300 µg/mL (≈ 1230 µM) | – |
| Nc1ccn([C@H]2CC[C@@H](CO)O2)c(=O)n1 [ZALCITABINE] | – | – | – | 0.1 µg/mL (≈ 0.473 µM) | – | 11 µg/mL (≈ 52.1 µM) | – | – | – | 0.1 µg/mL (≈ 0.473 µM) |
| Cc1cn([C@H]2C[C@H](N=[N+]=[N-])[C@@H](CO)O2)c(=O)[nH]c1=O [ZIDOVUDINE] | – | – | – | 0.001 µg/mL (≈ 0.00374 µM) | – | 1.9 µg/mL (≈ 7.11 µM) | – | – | – | 0.007 µg/mL (≈ 0.0262 µM) |
